# Experimental data as given in ChEMBL document CHEMBL4130626, “α-Arylidene Diacylglycerol-Lactones (DAG-Lactones) as Selective Ras Guanine-Releasing Protein 3 (RasGRP3) Ligands” (J Med Chem, 2018).
# Assays:
# [1] = target: T1, Ras guanyl-releasing protein 3 (Homo sapiens, UniProt Q8IV61); assay: Displacement of [3H]PDBu from full length MBP-tagged human RasGRP3 expressed in Escherichia coli BL21 (DE3) after 5 mins by scintillation counting
# T1 sequence (Q8IV61 whole entry): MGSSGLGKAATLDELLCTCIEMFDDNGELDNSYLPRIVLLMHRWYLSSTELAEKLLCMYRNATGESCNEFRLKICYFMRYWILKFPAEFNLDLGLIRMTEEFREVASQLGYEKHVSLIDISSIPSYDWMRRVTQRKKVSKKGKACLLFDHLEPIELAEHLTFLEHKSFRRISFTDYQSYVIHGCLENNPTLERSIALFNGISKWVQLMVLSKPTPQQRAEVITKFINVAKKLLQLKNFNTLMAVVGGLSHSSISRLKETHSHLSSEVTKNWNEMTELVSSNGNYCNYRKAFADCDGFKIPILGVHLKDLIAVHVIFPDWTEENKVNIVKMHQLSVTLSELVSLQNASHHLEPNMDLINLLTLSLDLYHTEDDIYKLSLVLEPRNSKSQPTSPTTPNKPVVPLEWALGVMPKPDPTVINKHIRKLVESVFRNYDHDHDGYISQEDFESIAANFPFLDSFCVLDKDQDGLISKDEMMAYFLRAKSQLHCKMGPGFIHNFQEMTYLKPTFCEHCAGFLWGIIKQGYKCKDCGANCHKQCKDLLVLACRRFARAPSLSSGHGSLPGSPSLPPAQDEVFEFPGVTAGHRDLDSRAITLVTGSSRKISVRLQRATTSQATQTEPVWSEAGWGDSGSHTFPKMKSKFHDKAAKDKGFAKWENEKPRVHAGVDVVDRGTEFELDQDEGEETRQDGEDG
# Summary of the method: (§1)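 Competition of [3H]PDBu binding by polyethylene glycol precipitation, with 100 µg/ml phosphatidylserine and ≤0.003% Triton X-100, 5 min at 37 °C. Proteins: full-length purified human PKCα, PKCε; full-length RasGRP1; MBP-RasGRP3 from E. coli BL21(DE3) induced with 0.3 mM IPTG 6 h at room temperature. Ki mean ± SEM of ≥2 experiments, triplicate points.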
# [2] = target: Protein kinase C alpha type (Homo sapiens, UniProt P17252); assay: Displacement of [3H]PDBu from full length recombinant human PKCalpha expressed in baculovirus expression system after 5 mins by scintillation counting; summary of the method: as §1
# [3] = target: T2, Protein kinase C epsilon type (Homo sapiens, UniProt Q02156); assay: Displacement of [3H]PDBu from full length recombinant human PKCepsilon expressed in baculovirus expression system after 5 mins by scintillation counting; summary of the method: as §1
# T2 sequence (Q02156 whole entry): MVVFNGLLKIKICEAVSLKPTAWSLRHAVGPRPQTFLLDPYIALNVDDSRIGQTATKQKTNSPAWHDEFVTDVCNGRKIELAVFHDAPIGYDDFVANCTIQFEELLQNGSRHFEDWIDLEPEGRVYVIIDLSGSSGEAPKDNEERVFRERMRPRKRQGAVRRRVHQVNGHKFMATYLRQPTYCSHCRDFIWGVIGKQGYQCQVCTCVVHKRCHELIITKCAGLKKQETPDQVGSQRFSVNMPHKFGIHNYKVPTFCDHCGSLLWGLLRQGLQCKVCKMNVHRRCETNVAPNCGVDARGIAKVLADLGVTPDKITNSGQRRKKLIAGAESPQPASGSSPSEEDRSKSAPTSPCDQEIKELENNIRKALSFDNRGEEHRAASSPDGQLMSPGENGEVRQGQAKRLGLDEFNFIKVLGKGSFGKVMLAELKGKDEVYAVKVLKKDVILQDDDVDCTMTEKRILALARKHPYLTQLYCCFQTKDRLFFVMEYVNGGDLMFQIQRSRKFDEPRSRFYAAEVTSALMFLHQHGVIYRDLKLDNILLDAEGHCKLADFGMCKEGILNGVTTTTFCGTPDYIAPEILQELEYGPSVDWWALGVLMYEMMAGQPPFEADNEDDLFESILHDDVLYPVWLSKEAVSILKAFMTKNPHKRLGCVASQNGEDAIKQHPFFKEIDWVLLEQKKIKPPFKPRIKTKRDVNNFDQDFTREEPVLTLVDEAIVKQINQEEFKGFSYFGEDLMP
# [4] = species: Homo sapiens; assay: Selectivity ratio of Ki for GST-tagged PKCalpha C1 domain to Ki for human RasGRP3 overexpressed in HEK-293 cells
Structure (SMILES),Ki [1] [nM],Ki [2] [nM],Ki [3] [nM],Ratio Ki [4]
CC(C)(C)C(=O)OCC1(CO)C/C(=C\c2ccc(Cl)cc2)C(=O)O1 (stereo unspecified),0.53,13.6,2.57,
COc1ccc2c(c1)c(/C=C1\CC(CO)(COC(=O)C(C)(C)C)OC1=O)cn2C (stereo unspecified),4.76,249,208,
Cn1cc(/C=C2\CC(CO)(COC(=O)C3CCCCC3)OC2=O)c2ccccc21 (stereo unspecified),2.86,112,98.2,
Cn1cc(/C=C2\CC(CO)(COC(=O)c3ccc(Cl)cc3)OC2=O)c2ccccc21 (stereo unspecified),11.2,146,208,
CC(C)CC(CC(C)C)C(=O)OCC1(CO)C/C(=C\c2cn(C)c3ccccc23)C(=O)O1 (stereo unspecified),5.07,39,41.5,
Cn1cc(/C=C2\CC(CO)(COC(=O)/C=C/c3ccccn3)OC2=O)c2ccccc21 (stereo unspecified),69.7,2310,3410,
O=C1OC(CO)(COC(=O)c2ccc(Cl)cc2)C/C1=C\c1ccccn1 (stereo unspecified),29,383,92.3,
COc1ccc(C(=O)OCC2(CO)C/C(=C\c3ccc(N(C)C)cc3)C(=O)O2)cc1 (stereo unspecified),7.48,128,18.2,
COc1ccc(/C=C2\CC(CO)(COC(=O)C(C)(C)C)OC2=O)cc1 (stereo unspecified),1.09,72,10.1,
CC(C)(C)C(=O)OCC1(CO)C/C(=C\c2csc3ccccc23)C(=O)O1 (stereo unspecified),1.67,28.8,8.17,
CN(C)c1ccc(/C=C2\CC(CO)(COC(=O)c3ccc(Cl)cc3)OC2=O)cc1 (stereo unspecified),1.81,25.4,6.39,
CN(C)c1ccc(C(=O)OCC2(CO)C/C(=C\c3ccccn3)C(=O)O2)cc1 (stereo unspecified),271,1480,328,
CC(C)(C)C(=O)OCC1(CO)C/C(=C/c2coc3ccccc23)C(=O)O1 (stereo unspecified),11.7,62.5,73.3,
CCCC(CCC)C(=O)OCC1(CO)C/C(=C\c2cn(C)c3ccccc23)C(=O)O1 (stereo unspecified),0.84,31.7,42.8,
CC(C)(C)C(=O)OCC1(CO)C/C(=C\c2cn(CC3CC3)c3ccccc23)C(=O)O1 (stereo unspecified),3.58,29,60.6,
CN(C)c1ccc(C(=O)OCC2(CO)C/C(=C\c3ccc([N+](=O)[O-])cc3)C(=O)O2)cc1 (stereo unspecified),,,,90
CN(C)c1ccc(C(=O)OCC2(CO)C/C(=C\c3ccc(Cl)cc3)C(=O)O2)cc1 (stereo unspecified),2.73,30.4,9.5,
COc1ccc(/C=C2\CC(CO)(COC(=O)c3ccc(Cl)cc3)OC2=O)cc1 (stereo unspecified),1.54,30.1,6.8,
Cn1cc(/C=C2\CC(CO)(COC(=O)C(C)(C)C)OC2=O)c2cc(Cl)ccc21 (stereo unspecified),1.01,42.3,39.3,
CC(C)Cn1cc(/C=C2\CC(CO)(COC(=O)C(C)(C)C)OC2=O)c2ccccc21 (stereo unspecified),3.03,15.6,19.4,
CN(C)c1ccc(/C=C2\CC(CO)(COC(=O)C(C)(C)C)OC2=O)cc1 (stereo unspecified),1.07,65.9,7.87,
